The source made the active and inactive calls. The calls are words filed in the database; no cut-off is given here.
Tests used:
Mus musculus [1] = assay: Antidiabetic activity in diet-induced obesity C57BL/6 mouse model assessed as reduction of fed blood glucose level at 100 mg/kg, po daily once for 1 week after 10 weeks; format: functional; design: scale not given: the % may be the effect or the level left
In short: (§1)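 Male C57BL/6 mice were fed a 60%-fat diet from 9 weeks of age until about 40 g, in groups of 6-10. They were dosed by oral gavage once daily in 2% HPMC + 0.2% DOSS, with 29 at 100 mg/kg and rosiglitazone at 5 mg/kg, alongside vehicle groups on lean and high-fat diet. Fed glucose was read at weeks 2, 4, 6, 8 and 10. Clinical chemistry and hematology were also measured. Analysis by ANOVA.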

Salmonella typhimurium [2] = assay: Mutagenic activity in Salmonella Typhimurium TA100 in presence of S9 activation; format: toxicity, organism-based; conditions: salmonella enterica subsp. enterica serovar typhimurium
Salmonella typhimurium [3] = assay: Mutagenic activity in Salmonella Typhimurium TA98 in presence of S9 activation; format: toxicity, organism-based; conditions: salmonella enterica subsp. enterica serovar typhimurium
[4] = molecular target: T1, Alpha-2A adrenergic receptor (Homo sapiens, UniProt P08913); assay: Inhibition of adrenergic alpha2A receptor
T1 sequence (P08913 whole entry): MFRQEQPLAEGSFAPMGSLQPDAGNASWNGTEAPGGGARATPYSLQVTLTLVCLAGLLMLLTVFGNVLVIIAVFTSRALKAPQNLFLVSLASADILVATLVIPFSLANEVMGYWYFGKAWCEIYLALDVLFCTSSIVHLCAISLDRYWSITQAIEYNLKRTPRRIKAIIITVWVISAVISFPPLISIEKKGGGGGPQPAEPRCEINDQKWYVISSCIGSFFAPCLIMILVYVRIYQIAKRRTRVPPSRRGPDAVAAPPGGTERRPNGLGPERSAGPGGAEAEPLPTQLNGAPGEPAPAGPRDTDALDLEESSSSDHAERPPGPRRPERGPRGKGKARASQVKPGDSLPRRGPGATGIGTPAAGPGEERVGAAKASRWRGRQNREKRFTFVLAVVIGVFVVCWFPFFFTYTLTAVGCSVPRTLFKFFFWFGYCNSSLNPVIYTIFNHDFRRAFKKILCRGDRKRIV

Mus musculus [5] = assay: Antidiabetic activity in diet-induced obesity C57BL/6 mouse model assessed as reduction of plasma insulin level at 100 mg/kg, po daily once after 2 weeks; format: functional, organism-based; design: dose 100 mg/kg; in short: as §1
[6] = Inhibition of sodium channel site 2
[7] = AUC in C57BL/6 mouse at 100 mg/kg, po or 10 mg/kg, iv; format: ADME, organism-based; conditions: plasma
In short: (§2)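 Male C57BL/6 mice (18-22 g; 3 per dose group per time point), given 100 mg/kg po as the hydrochloride salt in 2% HPMC + 0.2% DOSS, or 10 mg/kg iv by tail vein in 10% ethanol/40% polyethylene glycol/50% H2O. Plasma was taken at 5, 30, 120 and 360 min after dosing and drug levels were measured.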

Mus musculus [8] = assay: Toxicity in diet-induced obesity C57BL/6 mouse model assessed as white blood count at 100 mg/kg, po daily once for 10 weeks; format: organism-based; design: dose 100 mg/kg, route oral; conditions: in vivo, 1680 h; in short: as §1
[9] = molecular target: Voltage-gated inwardly rectifying potassium channel KCNH2 (Homo sapiens, UniProt Q12809); assay: Inhibition of human ERG by patch clamp method
Voltage-gated inwardly rectifying potassium channel KCNH2, sequence (Q12809 whole entry): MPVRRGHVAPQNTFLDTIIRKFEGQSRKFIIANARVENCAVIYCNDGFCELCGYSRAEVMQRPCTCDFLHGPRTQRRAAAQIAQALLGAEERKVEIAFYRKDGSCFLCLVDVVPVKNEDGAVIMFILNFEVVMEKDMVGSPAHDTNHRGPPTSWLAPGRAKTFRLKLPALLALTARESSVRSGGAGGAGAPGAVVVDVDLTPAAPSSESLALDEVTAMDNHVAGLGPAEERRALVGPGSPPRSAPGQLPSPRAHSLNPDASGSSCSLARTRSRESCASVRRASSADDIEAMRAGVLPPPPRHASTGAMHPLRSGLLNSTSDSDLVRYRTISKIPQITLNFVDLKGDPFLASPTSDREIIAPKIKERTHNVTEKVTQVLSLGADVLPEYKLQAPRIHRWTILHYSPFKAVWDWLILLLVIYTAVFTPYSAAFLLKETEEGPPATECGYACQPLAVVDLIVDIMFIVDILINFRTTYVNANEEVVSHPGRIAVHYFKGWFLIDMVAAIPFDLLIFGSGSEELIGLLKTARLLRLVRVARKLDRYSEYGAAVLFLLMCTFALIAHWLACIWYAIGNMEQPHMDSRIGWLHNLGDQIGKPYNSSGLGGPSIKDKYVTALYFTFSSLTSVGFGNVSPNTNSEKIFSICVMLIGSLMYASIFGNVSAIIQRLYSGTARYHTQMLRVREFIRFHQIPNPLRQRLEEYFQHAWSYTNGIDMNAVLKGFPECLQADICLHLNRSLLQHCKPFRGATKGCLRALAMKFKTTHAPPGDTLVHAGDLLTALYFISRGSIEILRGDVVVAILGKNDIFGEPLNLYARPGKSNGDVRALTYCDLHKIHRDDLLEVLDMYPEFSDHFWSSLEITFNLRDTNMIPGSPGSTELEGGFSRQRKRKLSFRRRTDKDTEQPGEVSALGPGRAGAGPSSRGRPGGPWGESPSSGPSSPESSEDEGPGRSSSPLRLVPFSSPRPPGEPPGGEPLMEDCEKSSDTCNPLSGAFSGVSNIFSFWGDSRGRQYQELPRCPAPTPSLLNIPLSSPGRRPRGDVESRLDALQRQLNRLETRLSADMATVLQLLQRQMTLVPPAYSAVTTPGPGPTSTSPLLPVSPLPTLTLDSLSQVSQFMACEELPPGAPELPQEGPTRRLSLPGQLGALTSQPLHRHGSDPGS
In short: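 hERG was measured by patch clamp.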

Cytochrome P450 2C9 = Cytochrome P450 2C9 (Homo sapiens, UniProt P11712); assay: Inhibition of CYP2C9 at 25 uM; format: ADME
Cytochrome P450 2C9, sequence (P11712 whole entry): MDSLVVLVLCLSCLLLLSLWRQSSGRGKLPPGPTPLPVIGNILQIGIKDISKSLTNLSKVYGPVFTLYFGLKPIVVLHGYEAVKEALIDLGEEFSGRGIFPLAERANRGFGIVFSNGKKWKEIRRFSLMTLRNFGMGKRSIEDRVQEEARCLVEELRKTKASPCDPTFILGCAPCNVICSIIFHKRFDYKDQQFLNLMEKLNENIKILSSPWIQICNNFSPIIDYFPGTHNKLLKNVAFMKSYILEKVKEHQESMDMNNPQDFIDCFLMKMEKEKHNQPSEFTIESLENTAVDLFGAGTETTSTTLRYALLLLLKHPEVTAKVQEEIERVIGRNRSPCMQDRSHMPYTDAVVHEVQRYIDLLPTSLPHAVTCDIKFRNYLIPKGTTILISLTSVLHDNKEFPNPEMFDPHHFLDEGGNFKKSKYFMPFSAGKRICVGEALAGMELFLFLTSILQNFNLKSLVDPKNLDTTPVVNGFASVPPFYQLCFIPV
In short: (§3)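 Inhibition of CYP isozymes was tested up to a highest concentration of 25 µM.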

[10] = AUC in Sprague-Dawley rat at 100 mg/kg, po or 10 mg/kg, iv; format: ADME, organism-based; conditions: plasma
In short: (§4)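 Male Sprague-Dawley rats (250 g, 3 per dose group) received 100 mg/kg by oral gavage in 2% HPMC + 0.2% DOSS, or 10 mg/kg iv by tail vein in 10% ethanol/40% PEG/50% H2O. Blood was drawn at 0.033-24 h postdose for drug levels.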

Mus musculus [11] = assay: Toxicity in diet-induced obesity C57BL/6 mouse model assessed as hemoglobin at 100 mg/kg, po daily once for 10 weeks; format: organism-based; design: dose 100 mg/kg, route oral; conditions: in vivo, 1680 h; in short: as §1
Mus musculus [12] = assay: Liver toxicity in diet-induced obesity C57BL/6 mouse model at 100 mg/kg, po daily once after 10 weeks; format: organism-based; design: dose 100 mg/kg, route oral; conditions: in vivo, 1680 h; in short: as §1
[13] = Oral bioavailability in Sprague-Dawley rat at 100 mg/kg; format: ADME, organism-based; conditions: in vivo; in short: as §4
Rattus norvegicus [14] = assay: Antidiabetic activity in genetic Zucker fa/fa rat model assessed as reduction of fed blood glucose level at 100 mg/kg, po daily once after 3 weeks relative to control; format: functional, organism-based; design: dose 100 mg/kg
In short: (§5)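 Male Zucker fa/fa rats, housed singly, were gavaged daily from 7 weeks of age with 100 mg/kg or vehicle (2% HPMC + 0.2% DOSS), 5 per group. Fed tail-vein glucose was taken on day 22. Also on day 22, after an overnight fast, sodium pyruvate 1 g/kg was given ip and glucose was read at 0-90 min.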

[15] = Inhibition of CYP1A at 25 uM; format: ADME; in short: as §3
[16] = Terminal half life in Sprague-Dawley rat at 100 mg/kg, po or 10 mg/kg, iv; format: ADME, organism-based; conditions: in vivo, read-out: beta t1/2 (converted); in short: as §4
Cytochrome P450 2C19 = Cytochrome P450 2C19 (Homo sapiens, UniProt P33261); assay: Inhibition of CYP2C19 at 25 uM; format: ADME; in short: as §3
Cytochrome P450 2C19, sequence (P33261 whole entry): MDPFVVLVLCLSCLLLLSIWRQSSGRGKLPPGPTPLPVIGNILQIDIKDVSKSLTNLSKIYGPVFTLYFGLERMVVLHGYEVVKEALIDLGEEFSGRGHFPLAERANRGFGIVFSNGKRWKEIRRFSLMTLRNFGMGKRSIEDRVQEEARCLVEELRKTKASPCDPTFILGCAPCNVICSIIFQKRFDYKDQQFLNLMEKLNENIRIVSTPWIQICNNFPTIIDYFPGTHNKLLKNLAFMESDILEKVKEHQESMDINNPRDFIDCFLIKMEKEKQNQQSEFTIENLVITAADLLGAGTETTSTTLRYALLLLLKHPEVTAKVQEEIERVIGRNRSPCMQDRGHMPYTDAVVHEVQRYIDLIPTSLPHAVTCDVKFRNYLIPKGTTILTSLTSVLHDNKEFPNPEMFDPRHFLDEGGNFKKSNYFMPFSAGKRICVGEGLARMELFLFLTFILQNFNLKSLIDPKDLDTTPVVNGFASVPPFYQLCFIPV

[17] = molecular target: T2, Muscarinic acetylcholine receptor M2 (Homo sapiens, UniProt P08172); assay: Inhibition of muscarinic M2 receptor
T2 sequence (P08172 whole entry): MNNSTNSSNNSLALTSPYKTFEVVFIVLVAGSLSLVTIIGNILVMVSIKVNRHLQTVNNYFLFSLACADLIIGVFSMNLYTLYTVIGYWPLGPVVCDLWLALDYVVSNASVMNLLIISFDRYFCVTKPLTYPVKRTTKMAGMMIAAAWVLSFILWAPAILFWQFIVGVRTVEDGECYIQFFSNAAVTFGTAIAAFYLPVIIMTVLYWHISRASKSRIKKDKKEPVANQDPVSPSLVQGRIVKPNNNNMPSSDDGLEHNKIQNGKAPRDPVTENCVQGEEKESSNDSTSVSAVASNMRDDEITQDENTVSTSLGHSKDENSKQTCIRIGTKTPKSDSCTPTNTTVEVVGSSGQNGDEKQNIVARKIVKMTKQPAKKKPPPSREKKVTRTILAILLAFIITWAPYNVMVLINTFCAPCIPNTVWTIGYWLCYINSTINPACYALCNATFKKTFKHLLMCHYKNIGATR

Cytochrome P450 2D6 = Cytochrome P450 2D6 (Homo sapiens, UniProt P10635); assay: Inhibition of CYP2D6 at 25 uM; format: ADME; in short: as §3
Cytochrome P450 2D6, sequence (P10635 whole entry): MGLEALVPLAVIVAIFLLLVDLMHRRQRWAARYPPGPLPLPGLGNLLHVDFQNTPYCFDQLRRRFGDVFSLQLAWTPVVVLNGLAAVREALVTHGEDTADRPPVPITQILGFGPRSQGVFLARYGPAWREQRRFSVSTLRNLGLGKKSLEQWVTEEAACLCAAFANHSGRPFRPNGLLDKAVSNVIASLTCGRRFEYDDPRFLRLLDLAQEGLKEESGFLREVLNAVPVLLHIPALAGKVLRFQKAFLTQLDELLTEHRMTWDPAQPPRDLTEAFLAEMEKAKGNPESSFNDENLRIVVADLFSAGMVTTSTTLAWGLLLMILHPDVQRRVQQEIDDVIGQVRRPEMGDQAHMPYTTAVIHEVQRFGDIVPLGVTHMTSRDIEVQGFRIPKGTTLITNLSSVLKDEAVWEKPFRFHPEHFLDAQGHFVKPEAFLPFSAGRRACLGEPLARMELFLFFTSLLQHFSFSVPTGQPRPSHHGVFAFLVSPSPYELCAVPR

Rattus norvegicus [18] = assay: Antidiabetic activity in genetic Zucker fa/fa rat model assessed as reduction of glucose production at 100 mg/kg, po daily once after 3 weeks by pyruvate tolerance test; format: functional, organism-based; design: dose 100 mg/kg; in short: as §5
Mus musculus [19] = assay: Antidiabetic activity in diet-induced obesity C57BL/6 mouse model assessed as reduction of plasma insulin level at 100 mg/kg, po daily once after 10 weeks
Mus musculus [20] = assay: Toxicity in diet-induced obesity C57BL/6 mouse model assessed as hematocrit at 100 mg/kg, po daily once for 10 weeks; format: organism-based; design: dose 100 mg/kg, route oral; conditions: in vivo, 1680 h; in short: as §1
[21] = Cmax in C57BL/6 mouse at 100 mg/kg, po or 10 mg/kg, iv; format: ADME, organism-based; conditions: in vivo; in short: as §2

IC50 [4]: 2.83 µM
IC50 [6]: 3.37 µM
AUC [7]: 7900 ng·h/mL
Activity (Cytochrome P450 2C9): Not Active
AUC [10]: 3700 ng·h/mL
bioavailability [13]: 25%
Activity [15]: Not Active
half-life [16]: 8.4 h
Activity (Cytochrome P450 2C19): Not Active
IC50 [17]: 6.28 µM
Activity (Cytochrome P450 2D6): Not Active
Cmax [21]: 1000 nM
SMILES: O=C(Nc1ccccc1-c1cn2c(CN3CCNCC3)csc2n1)c1cnc2ccccc2n1
Activity (Mus musculus [1]): 15%
Activity (Salmonella typhimurium [2]): Non-toxic
Activity (Salmonella typhimurium [3]): Non-toxic
Activity (Mus musculus [5]): Active
Activity (Mus musculus [8]): Active
IC50 [9]: > 10 µM
Activity (Mus musculus [11]): Active
Activity (Mus musculus [12]): Non-toxic
Activity (Rattus norvegicus [14]): Active
Activity (Rattus norvegicus [18]): Active
Activity (Mus musculus [19]): Active
Activity (Mus musculus [20]): Active

— ChEMBL document CHEMBL1140923, “Discovery of imidazo[1,2-b]thiazole derivatives as novel SIRT1 activators” (J Med Chem, 2009)
